Source: PubChem
Tb MetRS inh = blocks T. brucei methionyl-tRNA synthetase activity; inhibition, % at 11.9 µM; AID 624268; 360,000 compounds, 0.4% hits; purified T. brucei MetRS, ATP depletion, Kinase-Glo luminescence;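 active means inhibition above a per-plate cutoff of the control wells' mean inhibition plus 3 SD, cut at about 5.5% in these data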
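Material: parasite MetRS enzyme / Replication: singlicate, one well per compound / Signal: luminescence of leftover ATP / Schedule: 2 h aminoacylation at 25 °C after 15 min preincubation / Medium: HEPES-MgCl2-KCl buffer plus DTT, spermine, BSA, pyrophosphatase / Doses: 11.9 µM single point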
NTR1 agonist = agonists of human neurotensin receptor NTR1; P30989; NTR1-U2OS beta-arrestin-GFP spot imaging, agonist mode; activation, % at 20 µM; 330,000 compounds, 0.17% hits; AID 493036;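 active means activation at or above 40% of the spot to cytoplasm intensity ratio, with at least 20 cells analyzed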
Target sequence (P30989 whole entry, looked up): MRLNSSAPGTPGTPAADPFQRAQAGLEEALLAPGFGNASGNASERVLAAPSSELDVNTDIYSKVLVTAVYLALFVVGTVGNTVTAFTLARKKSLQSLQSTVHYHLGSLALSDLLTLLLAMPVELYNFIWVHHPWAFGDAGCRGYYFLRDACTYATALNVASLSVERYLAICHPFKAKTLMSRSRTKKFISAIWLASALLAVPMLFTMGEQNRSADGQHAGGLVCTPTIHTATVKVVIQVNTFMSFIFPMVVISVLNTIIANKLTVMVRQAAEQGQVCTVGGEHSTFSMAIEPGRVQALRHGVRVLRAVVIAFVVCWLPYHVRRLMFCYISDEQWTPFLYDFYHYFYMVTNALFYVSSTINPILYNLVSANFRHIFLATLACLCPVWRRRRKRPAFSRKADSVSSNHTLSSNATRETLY
MC4R antagonist = human MC4R antagonism in cAMP assay; P32245; MC4R-expressing cells, MTII-stimulated cAMP, LANCE TR-FRET; inhibition, % at 6.5 µM; 360,000 compounds, 0.48% hits; AID 540295;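 active means inhibition above its plate's cutoff, the mean of tested wells on that plate plus 3 SD, cut at about 29% in these data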
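Material: human MC4R-expressing U2OS cells. Probe or stimulus: Melanotan II challenge. Dosing: 6.5 µM single dose. Times: 30-min compound, 1-h challenge, 1-h detection, room temperature. Technique: TR-FRET with Eu-cAMP and labeled anti-cAMP, 671 nm. Replication: singlicate.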
TAG inh = triacylglycerol accumulation inhibition; H9c2 cells, Nile Red lipid (TAG) fluorescence; cells loaded with 200 µM oleic acid; inhibition, % at 12.5 µM; 230,000 compounds, 0.66% hits;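 active means pattern-corrected inhibition of lipid staining of at least 50% with the nuclear-stain viability signal not falling by more than 50%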
aDG glyco up = alpha-DG glycosylation activation. Pro5-aDG cells, alpha-DG glycosylation AlphaScreen (IIH6); 0% Pro5, 100% B10-LARGE cell signal. activation, % at 10 µM. 360,000 compounds, 0.22% hits. AID 624168;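 active means activation of at least 8% versus controls, or a plate z-score of at least 8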;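 further: Pro5 are CHO cells carrying HIG-tagged alpha-DG that lacks glycosylation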
MC4R barr agon = human MC4R agonism via beta-arrestin. P32245. U2OS MC4R beta-arrestin complementation, luminescence; percent of melanotan II response, DMSO zero. activation, % at 8.9 µM. 360,000 compounds, 0.98% hits. AID 540308;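 active means activation above a per-plate cutoff, the mean activation of sample wells on that plate plus 3 SD, cut at about 8% in these data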
Tb MetRS conf = Trypanosoma brucei MetRS inhibition confirmed. 1,400 compounds, 93% hits. inhibition, % at 11.9 µM. shares compounds with Tb MetRS inh. T. brucei MetRS enzyme, luminescence (ATP depletion); in the data active means inhibition above about 7%
Jurkat cytotox = kills Jurkat cells in T. brucei MetRS counterscreen | shares compounds with Tb MetRS inh | Jurkat cells viability, ATP luminescence | inhibition, % at 8.3 µM | 1,400 compounds, 12% hits; in the data active means inhibition above about 15%
Tb MetRS inh FP = inhibits T. brucei methionyl tRNA synthetase in orthogonal FP test; inhibition, % at 11.9 µM; 1,400 compounds, 44% hits; purified T. brucei MetRS, fluorescence polarization; shares compounds with Tb MetRS inh; in the data active means inhibition above about 17%
Of the large screens only hits and unclear results are named; the others gave an inactive call (follow-up assays come after a bar, where shown). Sampled rows, rich in hits. Any-hit rate of the full collection: about 2.4%.

COc1cc(-c2cc(NC=O)c3ncc(-c4ccc(F)cc4)n3c2)cc(OC)c1OC	none (no result: NTR1 agonist)
O=C(CCCOc1ccc(Cl)cc1Cl)N1CCN(c2ccccn2)CC1	Tb MetRS inh 12 (no result: TAG inh) | Tb MetRS conf 20 | Jurkat cytotox inactive | Tb MetRS inh FP inactive
O=C(CCCOc1ccc(Cl)cc1Cl)N/N=C/c1ccccc1	Tb MetRS inh 12 (no result: TAG inh) | Tb MetRS conf 39 | Jurkat cytotox inactive | Tb MetRS inh FP 34
c1ccc(COc2cccc(-c3cc4nc(NCc5cccs5)ccn4n3)c2)cc1	none (no result: NTR1 agonist)
O=C(Nc1cccc(Cl)c1)c1csc([C@H]2C[C@H](O)[C@@H](CO)O2)n1	none (no result: NTR1 agonist)
COc1ccc(OC)c(C2C(C#N)=C(N)Oc3cc(C)n(Cc4ccccn4)c(=O)c32)c1 (configuration not stated)	Tb MetRS inh 89 (no result: TAG inh) | Tb MetRS conf 15 | Jurkat cytotox inactive | Tb MetRS inh FP inactive
O=C(Cn1cc(C(=O)C(=O)N2CCOCC2)c2ccccc21)Nc1cccc(C(F)(F)F)c1	Tb MetRS inh 90.2 (no result: NTR1 agonist) | Tb MetRS conf 97.0 | Jurkat cytotox inactive | Tb MetRS inh FP 95.0
Cc1ccc(N2CC(C(=O)Nc3ccc(S(=O)(=O)N4CCOCC4)cc3)CC2=O)cc1 (configuration not stated)	none (no result: TAG inh)
Clc1ccccc1OCc1nn2c(-c3ccncc3)nnc2s1	none (no result: TAG inh)
COc1ccc(CN2C(=O)CN(S(C)(=O)=O)CC2(C)C(=O)NC(C)C)cc1 (configuration not stated)	none (no result: NTR1 agonist, MC4R antagonist, TAG inh, MC4R barr agon)
CCCCCCN1CCN(C2CN(C3CCCCC3)S(=O)(=O)C2)CC1 (configuration not stated)	none (no result: NTR1 agonist, MC4R antagonist, TAG inh, MC4R barr agon)
CSc1nnc(NC(=O)c2nc(S(=O)(=O)Cc3ccccc3)ncc2Cl)s1	none (no result: TAG inh)
O=C(COc1ccc(Cl)cc1Cl)NNC(=S)NCc1ccco1	Tb MetRS inh 6.4 (no result: TAG inh) | Tb MetRS conf inactive | Jurkat cytotox inactive | Tb MetRS inh FP inactive
Cc1ccc(/C=N/NC(=O)CCCOc2ccc(Cl)cc2Cl)cc1	none (no result: TAG inh)
CCc1cc2cccc(C)c2nc1SCC(=O)NC1CCCC1	none (no result: TAG inh)
Cc1ccc(C2C=CC(C#N)=CN2Cc2ccccc2)cc1 (configuration not stated)	none (no result: NTR1 agonist, MC4R antagonist, TAG inh, MC4R barr agon)
CCOC(=O)CSc1nc2ccc(NC(=O)CSc3nnnn3Cc3ccccc3)cc2s1	none (no result: TAG inh)
COc1ccc(OC)c(C2C(C#N)=C(N)Oc3cc(C)[nH]c(=O)c32)c1 (configuration not stated)	Tb MetRS inh 13 | Tb MetRS conf inactive | Jurkat cytotox inactive | Tb MetRS inh FP inactive
CCN(CC(=O)NCc1ccc(Cl)cc1)C(=O)CCc1ccccc1O	Tb MetRS inh 37 (no result: TAG inh) | Tb MetRS conf 67 | Jurkat cytotox inactive | Tb MetRS inh FP 33
CC1CCN(S(=O)(=O)c2ccc(NC(=O)c3ccncc3)cc2)CC1	none
O=C(Nc1c(-c2ccccc2)[nH][nH]c1=O)c1ccccc1	none (no result: NTR1 agonist, MC4R antagonist, TAG inh, MC4R barr agon)
O=C1[C@@H]2Cc3c([nH]c4ccccc34)C(c3cccc(Br)c3)N2C(=O)CN1C1CCN(Cc2ccccc2)CC1 (some centres not stated)	Tb MetRS inh 41.4 (no result: TAG inh) | Tb MetRS conf 54.1 | Jurkat cytotox inactive | Tb MetRS inh FP 27.8
CCOc1ccccc1Nc1nnc(SCC(=O)Nc2nc(-c3ccc(OC)cc3)cs2)s1	none
S=C(N/N=C/c1cccc2ccccc12)Nc1cccc(Cl)c1	Tb MetRS inh 5.8 | Tb MetRS conf inactive | Jurkat cytotox inactive | Tb MetRS inh FP inactive
O=[N+]([O-])c1ccc2nc(SCc3cn4ccccc4n3)[nH]c2c1	Tb MetRS inh 17.4 (no result: TAG inh) | Tb MetRS conf 35.2 | Jurkat cytotox inactive | Tb MetRS inh FP 21.4
